From ChEMBL document CHEMBL1255309, “Relationship between antimalarial activity and heme alkylation for spiro- and dispiro-1,2,4-trioxolane antimalarials” (Antimicrob Agents Chemother, 2008)

What was measured:
[1] = Induction of heme alkylation of Fe(II) heme assessed as loss of heme at 10 uM in presence of 50% ACN-H2O with excess sodium dithionite under argon at 20 degC by spectrophotometry
Summary of the method: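 Fe(II) heme (10 μM final; hemin reduced by excess sodium dithionite) in 50% ACN-water under continuous argon, 20°C, stirred; reaction started with peroxide at 10 μM final. Soret absorbance (418 nm) read every 0.1 s, converted to heme concentration via linear calibration (ε = 1.26 × 10⁵ M⁻¹ cm⁻¹); heme loss measured at completion (t = 30 s). n = 3.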

Plasmodium falciparum = assay: Antimalarial activity against chloroquine-resistant Plasmodium falciparum K1; assay type: functional, organism-based
[2] = Induction of heme alkylation of Fe(II) heme assessed as adduct A472 absorbance change at completion of reaction at 10 uM in presence of 50% ACN-H2O with excess sodium dithionite under argon at 20 degC by spectrophotometry
Summary of the method: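 Reduced heme made from hemin (10 μM final) in 50% ACN-water (from 0.5 mM stock in 0.1 M NaOH) with excess sodium dithionite, argon-purged sealed cell, stirred at 20°C; peroxide added to 10 μM final. Product formation followed as A472, normalized to initial 418 nm heme absorbance; taken at completion (t = 30 s). n = 3.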

Row | Structure (SMILES) | inhibition [1] | IC50 (Plasmodium falciparum) | deltaA [2]
1 | C[C@@]1(c2ccccc2)OOC2(O1)C1CC3CC(C1)CC2C3 (stereo partly drawn) | 67% | 10 nM | 0.63
2 | CC(C)(C)[C@H]1CC[C@]2(CC1)OO[C@]1(O2)C2CC3CC(C2)CC1C3 | 34% | 200 nM | 0.25
3 | CC(C)(O)[C@H]1CC[C@]2(CC1)OO[C@]1(O2)C2CC3CC(C2)CC1C3 | 30% | 210 nM | 0.23
4 | CO[C@H]1O[C@@H]2O[C@@]3(C)CC[C@H]4[C@H](C)CC[C@@H]([C@H]1C)[C@@]24OO3 | 24% |  | 
5 | O=C(O)C[C@H]1CC[C@]2(CC1)OO[C@]1(O2)C2CC3CC(C2)CC1C3 | 83% | 110 nM | 0.87
6 | Clc1ccc([C@H]2CC[C@]3(CC2)OO[C@]2(O3)C3CC4CC(C3)CC2C4)cc1 | 84% | 20 nM | 0.84
7 | O=S(=O)(O)OC[C@H]1CC[C@]2(CC1)OO[C@]1(O2)C2CC3CC(C2)CC1C3 | 81% | 250 nM | 0.85
8 | O=C1CCC2(CC1)OOC1(O2)C2CC3CC(C2)CC1C3 (stereo not drawn) | 81% | 1.7 nM | 0.88
9 | OC[C@H]1CC[C@@]2(CC1)OO[C@@]1(O2)C2CC3CC(C2)CC1C3 | 83% | 2.6 nM | 0.78
10 | C[C@H]1[C@H](OC(=O)CCC(=O)O)O[C@@H]2O[C@@]3(C)CC[C@H]4[C@H](C)CC[C@@H]1[C@@]24OO3 [ARTESUNATE] | 44% | 3.2 nM | 0.39
11 | OC[C@H]1CC[C@]2(CC1)OO[C@]1(O2)C2CC3CC(C2)CC1C3 | 83% | 2.8 nM | 0.89
12 | C1CCC2(CC1)OOC1(CCCCC1)O2 | 17% |  | 0.03
13 | O=C1C2CC3CC1CC(C2)[C@]31OO[C@@]2(CCCCC2)O1 | 61% | 20 nM | 0.57
14 | NC[C@H]1CC[C@]2(CC1)OOC1(O2)C2CC3CC(C2)CC1C3 (stereo partly drawn) | 83% |  | 0.87
15 | C1CC[C@]2(CC1)OO[C@]1(O2)C2CCCC1CCC2 | 9% | 340 nM | 0.03
16 | CCC[C@H]1CC[C@]2(CC1)OO[C@]1(O2)C2CC3CC(C2)CC1C3 | 85% | 3.6 nM | 0.8
17 | CC(C)(N)CNC(=O)C[C@H]1CC[C@]2(CC1)OO[C@]1(O2)C2CC3CC(C2)CC1C3 | 83% |  | 0.89
18 | CC1(C)CC[C@]2(CC1)OO[C@]1(O2)C2CC3CC(C2)CC1C3 | 82% | 7.9 nM | 0.77
19 | c1ccc([C@H]2CC[C@]3(CC2)OO[C@]2(O3)C3CC4CC(C3)CC2C4)cc1 | 77% | 6.5 nM | 0.79
20 | c1ccc([C@@H]2OOC3(O2)C2CC4CC(C2)CC3C4)cc1 (stereo partly drawn) | 16% | 1500 nM | 0.13
21 | C[C@@H]1CC[C@H]2[C@@H](C)C(=O)O[C@@H]3O[C@@]4(C)CC[C@@H]1[C@]32OO4 | 15% |  | 0.12
22 | C1CCC2(CC1)OOC1(O2)C2CC3CC(C2)CC1C3 (stereo not drawn) | 86% | 3.8 nM | 0.84
23 | O=C(O)[C@H]1CC[C@]2(CC1)OO[C@]1(O2)C2CC3CC(C2)CC1C3 | 74% | 49 nM | 0.89
24 | C[C@H]1[C@@H](O)O[C@@H]2O[C@@]3(C)CC[C@H]4[C@H](C)CC[C@@H]1[C@@]24OO3 [ARTENIMOL] | 28% | 0.77 nM | 0.22
25 | c1ccc(C2(c3ccccc3)CCC3(CC2)OOC2(O3)C3CC4CC(C3)CC2C4)cc1 (stereo not drawn) | 11% |  | 0.1
